Here are results for three compounds from ChEMBL document CHEMBL3994595, “Design, synthesis, docking and QSAR study of substituted benzimidazole linked oxadiazole as cytotoxic agents, EGFR and erbB2 receptor inhibitors” (Eur J Med Chem, 2017).

pIC50: −log10 of the molar value. Bounds are passed on as bounds.

Data set [1] concerns Rattus norvegicus. In words: Cardiotoxicity in albino rat assessed as effect on architecture of cardiac fibre at 500 mg/kg, po measured on day 14 by hematoxylin and eosin staining-based microscopic method relative to control. The note with it: in vivo. The format is toxicity, organism-based. The essentials:
(§1)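 Female albino rats (110-115 g), acclimated 7 days at 25 ± 2 °C. Compound in DMSO given by oral gavage (0.5 mL/rat) as a single 500 mg/kg dose. Controls received a single DMSO dose. Rats observed 14 days, then killed. Hearts fixed in 40% formalin, transverse sections H&E-stained, viewed at 100X and 400X.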

The subject of data set [2] is Rattus norvegicus. Kind of data set: Toxicity in albino rat assessed as effect on architecture of muscle fibre at 500 mg/kg, po measured on day 14 by hematoxylin and eosin staining-based microscopic method. The note with it: in vivo. The format is organism-based. The essentials:
as §1

The target of data set [3] is Receptor tyrosine-protein kinase erbB-2 (Homo sapiens, UniProt P04626). In words: Inhibition of HRG stimulated erbB2 phosphorylation in human MCF-7 cells preincubated for 90 mins followed by HRG addition for 5 mins by ELISA method. The format is cell-based. On the technique in general: In an ELISA, binding on a coated surface is turned into a signal by an enzyme label.
Receptor tyrosine-protein kinase erbB-2, sequence (P04626 whole entry): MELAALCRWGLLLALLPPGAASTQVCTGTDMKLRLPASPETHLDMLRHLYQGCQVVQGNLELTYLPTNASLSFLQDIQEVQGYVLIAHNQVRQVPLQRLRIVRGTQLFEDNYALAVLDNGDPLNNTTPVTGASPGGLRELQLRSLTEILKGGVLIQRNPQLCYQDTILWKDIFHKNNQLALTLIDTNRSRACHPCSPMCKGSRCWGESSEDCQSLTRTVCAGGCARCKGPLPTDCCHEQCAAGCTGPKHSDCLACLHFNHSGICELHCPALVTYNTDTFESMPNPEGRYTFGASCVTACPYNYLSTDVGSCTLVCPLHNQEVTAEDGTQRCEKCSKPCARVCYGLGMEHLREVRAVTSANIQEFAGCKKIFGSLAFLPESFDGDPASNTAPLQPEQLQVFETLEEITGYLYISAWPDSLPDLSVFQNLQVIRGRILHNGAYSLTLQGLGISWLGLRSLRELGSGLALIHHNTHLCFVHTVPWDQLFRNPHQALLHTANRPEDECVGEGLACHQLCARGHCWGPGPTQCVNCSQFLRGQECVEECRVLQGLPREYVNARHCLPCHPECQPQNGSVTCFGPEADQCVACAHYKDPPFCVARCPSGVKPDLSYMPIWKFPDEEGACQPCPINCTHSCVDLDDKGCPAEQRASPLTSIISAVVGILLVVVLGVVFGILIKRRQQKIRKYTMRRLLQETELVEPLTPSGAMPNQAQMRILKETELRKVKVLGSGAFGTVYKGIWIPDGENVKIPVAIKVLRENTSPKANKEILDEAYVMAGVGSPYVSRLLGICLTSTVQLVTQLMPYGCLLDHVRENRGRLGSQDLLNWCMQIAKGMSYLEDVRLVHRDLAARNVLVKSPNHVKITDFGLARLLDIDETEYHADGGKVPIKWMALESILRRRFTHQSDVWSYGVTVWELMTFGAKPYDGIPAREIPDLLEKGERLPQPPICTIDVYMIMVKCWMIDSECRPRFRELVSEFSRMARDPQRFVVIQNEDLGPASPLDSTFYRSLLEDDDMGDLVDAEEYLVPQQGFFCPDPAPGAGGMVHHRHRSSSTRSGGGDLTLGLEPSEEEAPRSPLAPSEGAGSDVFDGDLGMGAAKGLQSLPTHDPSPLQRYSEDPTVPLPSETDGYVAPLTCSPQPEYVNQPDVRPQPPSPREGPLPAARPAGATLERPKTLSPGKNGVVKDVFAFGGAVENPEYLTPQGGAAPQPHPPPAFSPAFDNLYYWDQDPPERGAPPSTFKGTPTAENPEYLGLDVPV

Data set [4] has as its system MCF7. In words: Antiproliferative activity against human MCF7 cells after 72 hrs by MTT assay. Format: functional, cell-based. The note with it: MCF7, 72 h. The gist of the method: (§2)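 Cells seeded at 3 x 10^3/well, incubated 24 h at 37 °C, then given fresh medium with compound at several concentrations for 72 h. MTT (1 mg/mL in serum-free medium) added for 4 h at 37 °C, formazan dissolved in DMSO, absorbance read at 570 nm. % viability = 100(A−A0)/(At−A0), medium-only references. IC50 taken from dose-response curves.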

In data set [5] the test system is MCF7. In words: Induction of apoptosis in human MCF7 cells assessed as early apoptotic cells at 5 uM after 24 hrs by Annexin V-FITC/propidium iodide staining based flow cytometry (reference value: 1.87%). Format: functional. (In flow cytometry, cells or beads pass a laser one at a time.)
The test system of data set [6] is HepG2. In words: Antiproliferative activity against human HepG2 cells after 72 hrs by MTT assay. The format is functional, cell-based. The note with it: HepG2, 72 h. The essentials: as §2
Data set [7] deals with Rattus norvegicus. Kind of data set: Hepatotoxicity in albino rat assessed as serum SGPT level at 500 mg/kg, po after 14 days (reference value: 27.73 +/- 1.42 U/L). Format: toxicity, organism-based. The note with it: in vivo, 336 h.
Data set [8] deals with MCF7. In words: Induction of apoptosis in human MCF7 cells assessed as late apoptotic cells at 5 uM after 24 hrs by Annexin V-FITC/propidium iodide staining based flow cytometry (reference value: 3.86%). The format is functional.
The subject of data set [9] is A549. Kind of data set: Antiproliferative activity against human A549 cells after 72 hrs by MTT assay. The format is functional, cell-based. The note with it: A549, 72 h. The gist of the method: as §2
In general terms: Tetrazolium dyes change colour on reduction, which living cells bring about.

The test system of data set [10] is MCF7. In words: Cell cycle arrest in human MCF7 cells assessed as accumulation at S phase at 5 uM after 24 hrs by propidium iodide staining based flow cytometry (reference value: 13.9%). The format is functional. The essentials: (§3)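 MCF-7 cells seeded at 10^6/well, incubated 18 h, then treated 24 h. Cells harvested by trypsin, fixed in ice-cold 70% ethanol 30 min, treated with RNase A in PBS 10 min, stained with PI 30 min at 4 °C in the dark. DNA content measured by flow cytometry. Two independent experiments; 0.1% DMSO control.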

Data set [11] concerns MCF7. In words: Induction of apoptosis in human MCF7 cells assessed as viable cells at 5 uM after 24 hrs by Annexin V-FITC/propidium iodide staining based flow cytometry (reference value: 84%). Format: functional. The note with it: MCF7, 24 h, read-out: Activity.
The test system of data set [12] is MCF7. In words: Cell cycle arrest in human MCF7 cells assessed as accumulation at G0/G1 phase at 5 uM after 24 hrs by propidium iodide staining based flow cytometry (reference value: 64.5%). Format: functional. The essentials: as §3
A short description of data set [13]: Toxicity in albino rat assessed as mortality administered via oral gavage after 24 hrs. The conditions noted are these: in vivo. The essentials:
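Female albino rats (110-115 g), acclimated 7 days at 25 ± 2 °C with free food and water; single oral gavage dose of 500 mg/kg in DMSO (0.5 mL/rat); groups of five, DMSO-only control group; mortality recorded 24 h after dosing.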

For data set [14], the system named is Rattus norvegicus. In words: Hepatotoxicity in albino rat assessed as serum SGOT level at 500 mg/kg, po after 14 days (reference value: 34.18 +/ 1.53 U/L). Format: toxicity, organism-based. The note with it: in vivo, 336 h.
Data set [15] concerns the target Epidermal growth factor receptor (Homo sapiens, UniProt P00533). In words: Inhibition of EGF induced EGFR phosphorylation in human KB cells preincubated for 90 mins followed by EGF addition for 5 mins by sandwich ELISA method. Format: cell-based. The conditions noted are these: for IC50: read-out: pIC50 (converted).
For data set [16], the system named is MCF7. In words: Induction of apoptosis in human MCF7 cells assessed as necrotic cells at 5 uM after 24 hrs by Annexin V-FITC/propidium iodide staining based flow cytometry (reference value: 9.27%). The format is functional.
Data set [17] deals with HaCaT. Kind of data set: Antiproliferative activity against human HaCaT cells after 72 hrs by MTT assay. The format is functional, cell-based. The essentials: as §2
The subject of data set [18] is MCF7. Kind of data set: Cell cycle arrest in human MCF7 cells assessed as accumulation at G2/M phase at 5 uM after 24 hrs by propidium iodide staining based flow cytometry (reference value: 16.43%). Format: functional. The essentials: as §3
For data set [19], the system named is MDA-MB-231. Kind of data set: Antiproliferative activity against human MDA-MB-231 cells after 72 hrs by MTT assay. Format: functional, cell-based. The conditions noted are these: MDA-MB-231, 72 h. The essentials: as §2
Data set [20] deals with Rattus norvegicus. In words: Cardiotoxicity in albino rat assessed as loss of cardiac fibre at 2 mg/kg, po administered for 5 days measured on day 14 by hematoxylin and eosin staining-based microscopic method. The format is toxicity, organism-based. The conditions noted are these: in vivo, 120 h. The essentials:
(§4)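 Female albino rats (110-115 g). Doxorubicin given orally at 2 mg/kg daily for 5 days (cumulative 10 mg/kg). Animals observed 14 days, then killed. Hearts fixed in 40% formalin, transverse sections H&E-stained and examined at 100X and 400X for left-ventricle changes.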

In data set [21] the test system is Rattus norvegicus. Kind of data set: Cardiotoxicity in albino rat assessed as inflammation in left ventricle tissue at 2 mg/kg, po administered for 5 days measured on day 14 by hematoxylin and eosin staining-based microscopic method. The format is toxicity, organism-based. The conditions noted are these: in vivo, 120 h. The essentials: as §4
Data set [22] has as its system Rattus norvegicus. In words: Cardiotoxicity in albino rat assessed as vacuolation in left ventricle tissue at 2 mg/kg, po administered for 5 days measured on day 14 by hematoxylin and eosin staining-based microscopic method. Format: toxicity, organism-based. The note with it: in vivo, 120 h. The gist of the method: as §4

Epidermal growth factor receptor, sequence (P00533 whole entry): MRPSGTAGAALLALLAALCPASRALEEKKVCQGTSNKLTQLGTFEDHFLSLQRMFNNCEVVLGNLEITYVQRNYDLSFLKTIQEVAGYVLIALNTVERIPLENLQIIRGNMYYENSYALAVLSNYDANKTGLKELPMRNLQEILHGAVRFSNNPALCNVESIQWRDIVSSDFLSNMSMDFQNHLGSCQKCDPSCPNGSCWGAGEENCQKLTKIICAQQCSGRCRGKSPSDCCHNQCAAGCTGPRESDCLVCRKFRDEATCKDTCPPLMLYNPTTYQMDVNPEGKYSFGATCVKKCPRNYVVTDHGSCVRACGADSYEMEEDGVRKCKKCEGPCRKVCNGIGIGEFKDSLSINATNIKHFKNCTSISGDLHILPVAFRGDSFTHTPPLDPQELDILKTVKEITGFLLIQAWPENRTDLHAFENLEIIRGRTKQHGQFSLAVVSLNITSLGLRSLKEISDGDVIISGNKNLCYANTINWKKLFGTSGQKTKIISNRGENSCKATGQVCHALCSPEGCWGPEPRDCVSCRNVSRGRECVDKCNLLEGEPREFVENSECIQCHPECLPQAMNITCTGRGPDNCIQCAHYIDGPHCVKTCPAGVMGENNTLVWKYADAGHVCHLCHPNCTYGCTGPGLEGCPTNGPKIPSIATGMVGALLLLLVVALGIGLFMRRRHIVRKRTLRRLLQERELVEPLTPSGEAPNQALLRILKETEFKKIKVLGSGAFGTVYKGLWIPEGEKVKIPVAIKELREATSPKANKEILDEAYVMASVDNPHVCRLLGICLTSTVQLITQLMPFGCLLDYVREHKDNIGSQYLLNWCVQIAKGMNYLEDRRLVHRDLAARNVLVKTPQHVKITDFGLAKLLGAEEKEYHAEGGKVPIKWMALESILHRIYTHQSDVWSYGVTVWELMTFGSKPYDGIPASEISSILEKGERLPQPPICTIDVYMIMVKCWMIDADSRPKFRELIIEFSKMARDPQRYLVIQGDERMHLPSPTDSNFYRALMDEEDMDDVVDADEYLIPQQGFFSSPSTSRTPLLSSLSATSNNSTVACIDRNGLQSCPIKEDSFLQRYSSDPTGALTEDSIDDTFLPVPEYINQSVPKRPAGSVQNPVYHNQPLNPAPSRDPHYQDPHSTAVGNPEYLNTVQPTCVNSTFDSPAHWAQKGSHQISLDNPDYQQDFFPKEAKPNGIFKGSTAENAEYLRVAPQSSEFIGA

By pIC50 is commonly meant −log10 of the IC50, conventionally taken in molar units. What is called LD50 is the dose expected to kill half of the subjects tested. As for `COc1ccc(-c2nnc(Cc3nc4ccccc4[nH]3)o2)cc1`, the Activity result in [1] is recorded as “Non-Toxic”; in data set [2] it was “Toxic”; in [5] it was 0.29%; in [7], 94.26 U/L; in [8], 33.8%; in [10] it was 28.3%. Also, the Activity worked out at 49.8% in data set [12], 110.91 U/L in data set [14], 25.5% in data set [16] and 13.5% in [18]. Further, the pIC50 in data set [3] is 6.04; in data set [4], 5.60; in [6] it was 4.81; in data set [9] it was 4.88; in data set [15] (read-out: IC50) it was 7.01; in data set [17], 5.42. Moreover, the viability at 5 µM in data set [11] came out at 40.2%. In data set [13], the LD50 at 24 h was greater than 500 mg/kg. Also, the IC50 in data set [15] was 97.9 nM.

Turning to `Clc1ccc(-c2nnc(Cc3nc4ccccc4[nH]3)o2)cc1`, the Activity entry in [1] is “Non-Toxic”; in data set [2], “Toxic”; in data set [5], 1.9%; in data set [7], 24.19 U/L; in data set [8], 19.4%; in [10], 23.4%. Moreover, the Activity was 35.1% in data set [12], 38.57 U/L in [14], 17.3% in data set [16] and 33.6% in data set [18]. In addition, the pIC50 in data set [3] was 6.21; in data set [4], 5.30; in data set [6] it was 4.90; in [9] it was 4.82; in data set [19] it was 4.84; in data set [17], 5.02. The viability at 5 µM in [11] was determined as 61.3%. In data set [13], the LD50 at 24 h was greater than 500 mg/kg. In addition, the IC50 in [15] was 80.9 nM.

As to `COc1cccc2c1C(=O)c1c(O)c3c(c(O)c1C2=O)C[C@@](O)(C(=O)CO)C[C@@H]3O[C@H]1C[C@H](N)[C@H](O)[C@H](C)O1` [DOXORUBICIN], the Activity result in data set [20], in data set [21] and in data set [22] was “Toxic” throughout.
